Measurements taken from PMC6457131 (AIDS (London, England), 2019).
Entries after “also recorded” stand apart in the source; their conditions may differ.

Legend:
EcoHIV-infected mice [1] = conditions: cited from earlier work
EcoHIV-infected mice [2] = assay: Radial arm water maze; type: in vivo, C57BL/6J mice
[3] = intranasal 2.4 IU; cited from earlier work
EcoHIV-infected mice [4] = assay: Contextual fear conditioning; type: in vivo; conditions: 129x1/SvJ mice, 1 month after infection, during intranasal insulin treatment
[5] = tested on: MAP2 and NeuN in CA1 and CA3 regions of the hippocampus; assay: Hippocampal neuronal integrity by MAP2/NeuN immunofluorescence staining; type: in vivo, mice
How it was run: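 Brains came from 3 mice per variable after behavioural testing. After perfusion, frozen sections were immunostained for MAP2 (dendrites) and NeuN (neuronal nuclei) and imaged by confocal microscopy. Fluorescence was quantified in hippocampal CA1 and CA3.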

EcoHIV = EcoHIV burdens in spleen cells and brain by quantitative PCR; type: in vivo, mice
[6] = tested on: neuronal function and metabolism-related genes in the brain; type: in vivo, mice; conditions: intranasal insulin daily for 9 days
[7] = Intranasal insulin pharmacokinetics in plasma, CSF and cortex; type: in vivo, C57BL/6 mice
[8] = intranasal insulin daily for 9 days, QPCR
[9] = intranasal 2.4 IU/mouse, uninfected mice, n = 3-8/group, observed value, ELISA
[10] = intranasal 2.4 IU/mouse, converted with 1 μIU/ml = 0.14 pmol/l

[N-]=[N+]=CC(=O)CC[C@H](N)C(=O)O [6-diazo-5-oxo-L-norleucine]
EcoHIV virus replication (EcoHIV-infected mice [1]): but not virus replication
murine NCI caused by EcoHIV (EcoHIV-infected mice [1]): can be prevented

Human insulin
RAWM visible platform latency (mobility, vision, motivation) (EcoHIV-infected mice [2]; all mouse groups, intranasal insulin daily for 9 days): performed equally well
day of RAWM testing at which maximum effect on working memory was reached (EcoHIV-infected mice [2]; infected mice, daily retention trial): ≤ 5 days
NCI in RAWM, 3 months after infection (EcoHIV-infected mice [2]; intranasal 2.4 IU/mouse daily for 9 days, started 3 months after EcoHIV infection): completely reversed; also recorded: fully reversible
RAWM performance of infected animals after treatment cessation (EcoHIV-infected mice [2]; last 3-day average, compared with infected, continually treated animals): dramatically worsened
energy metabolism in mouse brain [3]: increases energy metabolism in mouse brain
plasma glucose levels [3]: but not plasma glucose levels
contextual freezing response time of infected mice (EcoHIV-infected mice [4]): returned the freezing response time of infected mice to that of uninfected animals
NeuN staining of neuronal cell bodies in hippocampus ([5]; all conditions tested): remained unaltered
MAP2 dendrite staining in CA1 and CA3 regions of hippocampus of infected mice ([5]; intranasal insulin daily for 9 days, three mice per variable): levels similar to uninfected mice
peripheral virus burdens after discontinuation of insulin treatment (EcoHIV; EcoHIV + insulin/disc group compared with untreated mice): significantly increased
HIV DNA brain levels, 3 months after infection (EcoHIV; [8]): not significantly affected
HIV brain burdens, 1 month after infection (EcoHIV; [8]): significantly reduced
HIV levels in spleen, 1 month after infection (EcoHIV; [8]): no effect
downmodulation of fourteen genes in brains of EcoHIV-infected mice [6]: fully reversed
cortex insulin level above baseline ([7]; for 3 h following intranasal 2.4 IU/mouse): more than 10 fold
duration of therapeutic intracerebral insulin concentrations ([7]; intranasal 2.4 IU/mouse): 2 to 3 h
time by which insulin cleared to baseline, cortex ([7]; intranasal 2.4 IU/mouse): ≤ 6 h
time by which insulin cleared to baseline, plasma ([7]; intranasal 2.4 IU/mouse): ≤ 6 h
time by which insulin cleared, CSF ([7]; intranasal 2.4 IU/mouse): ≤ 3 h
Cmax, CSF [7, 9]: 17 μIU/ml
Cmax, plasma [7, 9]: 11.7 μIU/ml
Tmax, CSF [7, 9]: 1 h
Cmax, CSF [7, 10]: 2.38 pmol/L
Cmax, cortex [7, 10]: 7.42 pM
Cmax, plasma [7, 10]: 1.64 pmol/L
half-life of insulin in cerebrospinal fluid ([7]; intranasal administration to mice): about 2 h
